Screening data from PubChem BioAssay.
PostGolgi yeast: phenotypic screen on post-Golgi transport, primary screen; post-Golgi transport phenotypic cell assay; inhibition, % at 10 µM; 98,000 compounds, 0.9% hits;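 also: yeast cells grown in 1536-well plates; yeast grown about 18 h at 30C before absorbance read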
HER2 expr 66K: inhibitors of Her2 protein expression, primary screen, SKBR-3 cells, AlphaScreen, 66K library; AID 645, 2007; 65,000 compounds, 0.69% hits; SKBR-3 HER2 protein level, 18-24 h; hits give low values; HER2 level % of control, % at 10 µM; Receptor tyrosine-protein kinase erbB-2 (Homo sapiens), P04626;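 active = HER2 level under 5% of the carrier-only control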;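 also: 100% = DMSO carrier and 0% = 500 nM PU-H71 HSP90 inhibitor; lower value means stronger loss of Her2 protein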
E coli WT exp: growth inhibitors of wild-type E. coli, primary screen, strain BW25113, expanded library, OD600; OD600 absorbance; growth inhibition, % at 100 µM; 98,000 compounds, 0.15% hits; AID 710, 2007;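 active = growth inhibition above about 50% at one test dose, limit read from the data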;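 also: growth measured after 20 h incubation at 37 °C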
PostGolgi ctrl: growth inhibition of yeast control strain, primary screen, counter-screen for post-Golgi transport modulator project. inhibition, % at 10 µM. efflux-deficient yeast background strain, growth absorbance A615, 16 h. 98,000 compounds, 5% hits
tolC growth inh: growth inhibitors of E. coli tolC mutant, primary screen, strain BW25113 ΔtolC::kan, 384-well; OD615; growth inhibition, % at 10 µM (by protocol); 65,000 compounds, 2.2% hits;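 active = growth inhibition at or above a cutoff equal to the mean over every tested compound plus 3 SD, cut at about 60% in these data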;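 also: growth measured after 20 h incubation at 37 °C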
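Doses: one dose of 10 µM final / Material: E. coli BW25113 ΔtolC::kan, tolC deletion mutant strain / Buffer or medium: LB with kanamycin 50 µg/mL / Evaluation: percent growth inhibition / Detection: optical density read at 615 nm / Incubation: 37 °C, 20 h exposure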
An asterisk follows results filed as active. Hits are enriched below; roughly 6.6% of the tested compounds scored in any of these assays. Rule as the data show it, unless noted: active = inhibition above about 30%; inactive = the rest.

`Cc1ccc(NC2=CC(=O)CC(C)(C)C2)c(N)c1` gave PostGolgi yeast -3, HER2 expr 66K 94, E coli WT exp -3, PostGolgi ctrl 38* and tolC growth inh -7.
For CC(C)c1ccc(CN(C(=O)C2COc3ccccc3O2)C2CCS(=O)(=O)C2)cc1 (configuration not stated) the results were PostGolgi yeast 1, E coli WT exp -2 and PostGolgi ctrl 63*.
For CCn1cc(C(=O)OCC(=O)OC2CC(C)CCC2C(C)C)c(=O)c2ccc(C)nc21 (configuration not stated) the results were PostGolgi yeast -8, HER2 expr 66K 40, E coli WT exp 10, PostGolgi ctrl 15 and tolC growth inh 84*.
For O=C(CSc1ncnc2c1cnn2CCc1ccccc1)Nc1cccc(C(F)(F)F)c1 the results were PostGolgi yeast -1, E coli WT exp -17 and PostGolgi ctrl 4.
`CC(C)c1nc(SCC(=O)N2c3ccccc3CC2C)c2ccccc2n1` (configuration not stated) gave PostGolgi yeast 12, E coli WT exp -21 and PostGolgi ctrl 37*.
For CSc1nn(CCc2ccncc2)c(=S)s1 the results were PostGolgi yeast -3, HER2 expr 66K 98, E coli WT exp 11, PostGolgi ctrl -4 and tolC growth inh -9.
Cc1ccccc1-c1nc(-c2ccc(NC(=O)c3ccc4c(c3)OCO4)cc2)no1 was read as PostGolgi yeast -15, E coli WT exp 0 and PostGolgi ctrl -5.
For Cc1ccc(S(=O)(=O)N2CCN(C(=O)N3CCOCC3)C2C(C)C)cc1 (configuration not stated) the results were PostGolgi yeast 4, HER2 expr 66K 106, E coli WT exp -4, PostGolgi ctrl 35* and tolC growth inh -19.
`Cc1ccc(NC(=O)N(C2CCCCC2)C(C)c2cccnc2)cc1C` (configuration not stated) gave PostGolgi yeast 99*, E coli WT exp -1 and PostGolgi ctrl 90*.
CCCn1c(Cc2ccccc2)nnc1SCC(=O)N1CCOCC1 was read as PostGolgi yeast 6, E coli WT exp 6 and PostGolgi ctrl 30*.
Screening COc1cc(OC)nc(NC2OC(=O)c3ccccc32)n1 (configuration not stated) returned PostGolgi yeast -5, HER2 expr 66K 102, E coli WT exp 12 and PostGolgi ctrl 2.
O=C(NC1CCCC1)C1C2C=CC(C2)C1C(=O)N1CCOCC1 (configuration not stated) was read as PostGolgi yeast -5, HER2 expr 66K 89, E coli WT exp -3, PostGolgi ctrl -5 and tolC growth inh 2.
For COc1ccc(-n2cnnc2SCC(=O)N(C)C2CCS(=O)(=O)C2)cc1 (configuration not stated) the results were PostGolgi yeast -12, HER2 expr 66K 96, E coli WT exp -3, PostGolgi ctrl 3 and tolC growth inh -12.
O=C1CC(C(=O)Nc2ccccc2)C2(CCCCC2)O1 (configuration not stated) was read as PostGolgi yeast -2, E coli WT exp 2 and PostGolgi ctrl 2.
`COc1ccc(NC(=O)N(C2CCCCC2)C(C)c2ccco2)c(OC)c1` (configuration not stated) gave PostGolgi yeast -8, HER2 expr 66K 92, E coli WT exp -17, PostGolgi ctrl 18 and tolC growth inh 69*.
Screening CCOc1ccc2nc(NC(=O)CSc3nnnn3C3CCCCC3)sc2c1 returned PostGolgi yeast 16, HER2 expr 66K 93, E coli WT exp -5, PostGolgi ctrl 42* and tolC growth inh 44.
For O=C(c1cc(-c2ccc(Cl)cc2)on1)N1CCOCC1 the results were PostGolgi yeast -3, HER2 expr 66K 92, E coli WT exp 7, PostGolgi ctrl 26 and tolC growth inh 0.
`O=C1CCCN1CC(CN1CCOCC1)Sc1nnnn1-c1ccccc1` (configuration not stated) gave PostGolgi yeast 1, HER2 expr 66K 73, E coli WT exp 6, PostGolgi ctrl 3 and tolC growth inh -16.
For N#Cc1c(NC(=O)CSc2nnnn2C2CCCCC2)sc2c1CCCC2 the results were PostGolgi yeast -1, HER2 expr 66K 107, E coli WT exp 2, PostGolgi ctrl -2 and tolC growth inh -7.
`O=S(=O)(c1ccccc1)c1cnn(-c2ccccc2)c1-c1ccc(Cl)cc1` gave PostGolgi yeast 6, E coli WT exp -19 and PostGolgi ctrl 39*.
Screening c1ccc(Cn2nnnc2C(c2cccs2)N2CCCCCC2)cc1 (configuration not stated) returned PostGolgi yeast 5, HER2 expr 66K 121, E coli WT exp -24, PostGolgi ctrl 24 and tolC growth inh 77*.
`COc1ccccc1-c1cc(C(=O)NCc2ccc(F)cc2)no1` gave PostGolgi yeast 4, HER2 expr 66K 93, E coli WT exp -10, PostGolgi ctrl 59* and tolC growth inh 92*.
For Fc1ccc(-c2nc3nc4ccccc4nc3n2Cc2ccco2)cc1 the results were PostGolgi yeast 5, HER2 expr 66K 63, E coli WT exp -14, PostGolgi ctrl 32* and tolC growth inh 5.
O=Nc1c(O)n(Cc2ccc(Cl)cc2Cl)c2ccccc12 was read as PostGolgi yeast 34*, E coli WT exp 7 and PostGolgi ctrl 65*.
For CCOCCn1c(CN(Cc2ccccc2)Cc2ccccc2)nc2c1c(=O)n(C)c(=O)n2C the results were PostGolgi yeast 2, HER2 expr 66K 42, E coli WT exp -17, PostGolgi ctrl 24 and tolC growth inh 68*.
`CCNC(=O)NC(=O)C(C)Sc1nc2ccccc2n1CC(C)C` (configuration not stated) gave PostGolgi yeast -3, E coli WT exp 7 and PostGolgi ctrl 32*.
`O=C(Cc1c(F)cccc1Cl)Nc1cccnc1` gave PostGolgi yeast -1, HER2 expr 66K 96, E coli WT exp 15, PostGolgi ctrl 7 and tolC growth inh -5.
For CCOC(=O)CCCn1nc(C)n2c(cc3sccc32)c1=O the results were HER2 expr 66K 90 and tolC growth inh -2.
Screening Cc1c(-c2ccccc2)nc(N)c(C#N)c1-c1ccco1 returned PostGolgi yeast -4, HER2 expr 66K 63, E coli WT exp -15, PostGolgi ctrl 4 and tolC growth inh -17.
For Cc1cc(NC(=O)CSc2cn(C)c3ccccc23)no1 the results were PostGolgi yeast -10, HER2 expr 66K 98, E coli WT exp 6, PostGolgi ctrl 0 and tolC growth inh -2.
`CC(C)c1ccc(C(=O)CSc2n[nH]c(-c3ccncc3)n2)cc1` gave PostGolgi yeast 95*, E coli WT exp -2 and PostGolgi ctrl 63*.
`CC(C)NC(=O)N(O)C1N(Cc2ccc3c(c2)OCO3)C(=S)SC1(C)C` (configuration not stated) gave PostGolgi yeast -6, HER2 expr 66K 77, E coli WT exp 4, PostGolgi ctrl 1 and tolC growth inh 55.
COc1cc(OC)cc(C(=O)NCCn2ccc3ccccc32)c1 was read as PostGolgi yeast 8, HER2 expr 66K 106, E coli WT exp -2, PostGolgi ctrl -13 and tolC growth inh 12.
`COc1ccc2c(c1)C(C)=CC(C)(C)N2C(=O)CSc1nnc(-c2ccc(C)cc2)o1` gave PostGolgi yeast 52*, E coli WT exp -29, PostGolgi ctrl 21 and tolC growth inh 44.
For CC(C)(C)NC(=O)CSc1nnc(C2CC2)n1Cc1ccccc1 the results were PostGolgi yeast 5, HER2 expr 66K 72, E coli WT exp 3, PostGolgi ctrl 6 and tolC growth inh -10.
